Test results taken from paper PMC4481138 (Nuclear medicine and biology, 2015).
One block for each compound: values may come before it.

Assays:
[1] = target: norepinephrine transporter (NET) (Bos taurus, UniProt P51143); format: cell-based, human; settings: read-out: IC50, competitive inhibition of [^125I]MIBG uptake; UVW-NAT cells, 2 h at 37 °C, unlabeled compound 10^−9 to 10^−3 M
How it was run: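 UVW-NAT cells (NET-transfected human glioma; MEM, 10% FCS, 1 g/L geneticin) seeded at 8 × 10^4/well and held overnight at 37 °C. After cold-PBS washes, fresh medium, [125I]MIBG (3.7 kBq) and unlabeled competitor (10−9 to 10−3 M final) were added for 2 h at 37 °C. Cells were washed, lysed in 1 N NaOH and gamma-counted with supernatants and input standards. IC50 came from nonlinear regression of uptake versus concentration.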

UVW-NAT cells = settings: cited from earlier work
SK-N-SH cells = settings: cited from earlier work
[2] = Paired-label biodistribution in normal mice; format: in vivo, Balb/c mice; settings: for heart uptake after DMI pretreatment as percent of controls: experiment [^18F]FPOBBG / [^125I]MIBG; for heart uptake after DMI pretreatment: DMI 10 mg per kg i.p. 30 min before tracer
How it was run: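 Balb/c mice received the radiotracer pair in 100 μL PBS via tail vein: 185 kBq radioiodinated reference plus 296 kBq 18F test compound. Groups of 5 were killed by isoflurane overdose at 1, 2 and 4 h. Organs and blood were blot-dried, weighed and dual-channel gamma counted, giving %ID/g. For blocking, DMI 10 mg per kg i.p. was given 30 min pre-tracer, with sacrifice 1 h later. Co-administered agents were compared by paired 2-tailed t-test.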

[3] = system: SK-N-BE(2c) human neuroblastoma cells; assay: Paired-label uptake by NET-expressing tumor cells; format: cell-based; settings: SK-N-BE(2c) cells, 2 h, 37 °C, absence of inhibitor, paired-label [^18F]FPOIBG / [^125I]MIBG
How it was run: (§1)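 Cells were seeded at 5 × 10^5/well and held overnight at 37 °C, 5% CO2 (SK-N-SH: RPMI 1640 + FCS; SK-N-BE(2c): DMEM, 15% FCS; UVW-NAT: MEM, 10% FCS, 1 g/L geneticin), then PBS-washed into fresh medium. Tracers were co-incubated 2 h at 37 °C (~3.7 kBq radioiodinated, 18.5 kBq 18F). Parallel desipramine wells gave non-specific uptake. NaOH lysates and supernatants were dual-label gamma-counted and reported as % input dose.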

[4] = system: UVW human glioma cells transfected to express NET (UVW-NAT); assay: Paired-label uptake by NET-expressing tumor cells; format: cell-based; settings: 2 h, 37 °C, absence of inhibitor, paired-label [^18F]FPOIBG / [^125I]MIBG
How it was run: as §1

[5] = system: SK-N-SH human neuroblastoma cells; assay: Paired-label uptake by NET-expressing tumor cells; format: cell-based; settings: 2 h, 37 °C, absence of inhibitor, paired-label [^18F]FPOIBG / [^125I]MIBG
How it was run: as §1

[6] = cited from earlier work
[7] = system: PC-12 rat pheochromocytoma xenografts; settings: 8 h, single label format, PC-12 xenograft mice; cited from earlier work
[8] = system: three NET-expressing cell lines (SK-N-SH, UVW-NAT, SK-N-BE(2c)); format: cell-based, human; settings: 2 and 4 h, specific uptake (Figure 3)
How it was run: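 NET-expressing human cells (SK-N-SH, SK-N-BE(2c), NET-transfected UVW glioma) were plated at 5 × 10^5 per well and cultured overnight at 37°C, 5% CO2. They were washed, given fresh medium and incubated with the radioiodine pair (about 3.7 kBq each) at 37°C for 2 and 4 h, with or without desipramine. After cold PBS washes, cells were lysed with 1 N NaOH at 37°C, 10 min twice. Dual-label gamma counting gave cell-associated fraction of total radioactivity.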

[9] = i.v., 1 h, no DMI (controls), paired-label
[10] = i.v., 2 h, paired-label [^18F]FPOBBG / [^125I]MIBG
[11] = i.v., 4 h, paired-label [^18F]FPOBBG / [^125I]MIBG

norepinephrine transporter (NET), sequence (P51143 whole entry): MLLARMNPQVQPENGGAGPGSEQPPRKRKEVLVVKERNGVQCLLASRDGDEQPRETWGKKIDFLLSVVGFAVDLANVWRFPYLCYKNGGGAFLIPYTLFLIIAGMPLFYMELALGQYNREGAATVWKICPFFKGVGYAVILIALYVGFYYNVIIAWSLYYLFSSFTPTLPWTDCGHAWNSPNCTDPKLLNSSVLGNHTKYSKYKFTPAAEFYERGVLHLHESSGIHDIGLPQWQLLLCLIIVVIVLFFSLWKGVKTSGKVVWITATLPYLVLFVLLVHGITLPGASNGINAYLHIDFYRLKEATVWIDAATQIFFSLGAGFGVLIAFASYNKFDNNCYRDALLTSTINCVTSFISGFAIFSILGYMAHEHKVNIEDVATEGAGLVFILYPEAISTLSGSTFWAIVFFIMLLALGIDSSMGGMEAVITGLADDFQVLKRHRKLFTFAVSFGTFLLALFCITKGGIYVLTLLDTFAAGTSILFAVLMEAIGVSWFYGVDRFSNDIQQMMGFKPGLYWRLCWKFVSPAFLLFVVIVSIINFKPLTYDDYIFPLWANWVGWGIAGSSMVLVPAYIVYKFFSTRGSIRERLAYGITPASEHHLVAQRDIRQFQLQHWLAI

IC50 [1]: 11 ± 2.9 µM
SMILES: N=C(N)NCc1ccc(OCCCF)c(Br)c1 [FPOBBG, 4-(3-Fluoropropoxy)-3-bromobenzylguanidine]

IC50 [1]: 20 ± 0.1 µM
SMILES: N=C(N)NCc1ccc(OCCCF)c(I)c1 [FPOIBG, 4-(3-Fluoropropoxy)-3-iodobenzylguanidine]

heart uptake after DMI pretreatment as percent of controls ([2]; 1 h): 73% | heart uptake [2, 9]: 21.1 ± 5.6 % ID/g | heart uptake [2, 10]: 20.1 ± 2.4 % ID/g | heart uptake [2, 11]: 16.5 ± 2.3 % ID/g
SMILES: N=C(N)NCc1ccc(OCCC[18F])c(Br)c1 [[^18F]FPOBBG, 4-(3-[^18F]Fluoropropoxy)-3-bromobenzylguanidine]

heart uptake after DMI pretreatment ([2]; 1 h): 13.2 ± 3.3 % ID/g | bone uptake relative to that of [^18F]FPOBBG ([2]; 4 h, indicator of defluorination): about 4 fold | myocardial uptake as percent of that of [^125I]MIBG ([2]; i.v., three time points (1, 2, 4 h), paired-label): 72–74%
SMILES: N=C(N)NCc1ccc(OCCC[18F])c(I)c1 [[^18F]FPOIBG, 4-(3-[^18F]Fluoropropoxy)-3-iodobenzylguanidine]
uptake (cell-associated radioactivity as percentage of input dose) [3]: 13.3 ± 2.5% | uptake (cell-associated radioactivity as percentage of input dose) [4]: 39.6 ± 13.4% | uptake (cell-associated radioactivity as percentage of input dose) [5]: 10.2 ± 1.5%

hepatic (liver) uptake compared with co-injected radioiodinated MIBG [2]: lower liver uptake | heart uptake after DMI pretreatment ([2]; 1 h): 17.8 ± 1.8 % ID/g | thyroid uptake (indicator of deiodination) ([2]; compared with [^131I]MIBG): relatively low | heart uptake as percent of that of [^131I]MIBG ([2]; i.v., 1–4 h, paired-label): 41–61%
SMILES: N=C(N)NCc1ccc(OCCCF)c([125I])c1 [[^125I]FPOIBG, 4-(3-Fluoropropoxy)-3-[^125I]iodobenzylguanidine]
uptake as percent of [^131I]MIBG [8]: 31–53%

heart uptake after DMI pretreatment as percent of controls ([2]; 1 h): 69% | heart uptake after DMI pretreatment as percent of control values ([2]; 1 h, experiment with co-injected [^18F]FPOIBG): 57% | heart uptake [2, 9]: 18.7 ± 7.7 % ID/g | heart uptake [2, 10]: 16.1 ± 1.4 % ID/g | heart uptake [2, 11]: 10.2 ± 0.9 % ID/g
SMILES: NC(N)=NCc1cccc([125I])c1 [[^125I]MIBG]
uptake (cell-associated radioactivity as percentage of input dose) [3]: 66.3 ± 3.6% | reduction of myocardial uptake by DMI pretreatment [6]: 42 ± 4% | uptake (cell-associated radioactivity as percentage of input dose) [4]: 82.7 ± 8.9% | uptake (cell-associated radioactivity as percentage of input dose) [5]: 57.3 ± 8.1%

The remaining lines, values behind:

SMILES: N=C(N)NCc1cccc(I)c1 [MIBG, meta-iodobenzylguanidine]
IC50 [1]: 1.5 ± 1.1 µM

SMILES: N=C(N)NCc1cccc([131I])c1 [MIBG, meta-iodobenzylguanidine]
uptake in UVW-NAT cells compared to that in SK-N-BE(2c) (UVW-NAT cells): two-fold higher

SMILES: N=C(N)NCc1ccc([18F])c(I)c1 [[^18F]FIBG, 4-[^18F]fluoro-3-iodobenzylguanidine]
uptake in SK-N-SH cells, higher than that of co-incubated n.c.a. [^125I]MIBG (SK-N-SH cells): about 15%

SMILES: NC(N)=NCc1cccc([76Br])c1 [[^76Br]MBBG, ^76Br-meta-bromobenzylguanidine]
reduction of myocardial uptake by DMI pretreatment [6]: 64 ± 3% | uptake in both tumor and heart relative to [^123I]MIBG [7]: about 4 fold

SMILES: N=C(N)NCc1cccc([131I])c1 [[^131I]MIBG]
reduction of heart uptake by DMI ([2]; 1 h, experiment with co-injected [^125I]FPOIBG): 51%
